From PubChem
Only some compounds are listed: those with a hit (about 3% of all), similar ones and a draw of the others.
MEKK2 WT-MEK5: raises or lowers MEK5 binding to wildtype human MEKK2 PB1 domain; Q9Y2U5; bead flow cytometry, Alexa488-MEK5 binding to MEKK2 WT; actives lie on both sides; binding response (% of control), % at 10 µM; 1.1% of 290,000 active; AID 1531; in the data active means binding response below about 67% or above about 130%; inconclusive means no clear call, values can overlap the other calls; inactive means in between
Apaf1 inhib: inhibitors of human Apaf-1 apoptosome. O14727. reconstituted apoptosome caspase-3 activity, DEVD-Rh110 fluorescence. inhibition, % at 20 µM. 0.71% of 330,000 active. AID 489030; active means inhibition of at least 40% at 20 µM
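Material: reconstituted apoptosome with Apaf-1, cytochrome c, caspase-9, procaspase-3, dATP; medium: pH 7.5 Hepes buffer with CHAPS, BSA, DTT; also added: cytochrome c and DEVD-Rh110 substrate; timing: 30 min plus 50 min, RT; signal: Rh110 fluorescence intensity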
MEKK2 mut-MEK5: signal of MEK5 binding to mutant human MEKK2 PB1 domain; bead flow cytometry, Alexa488-MEK5 binding to MEKK2 mutant; percent response, % at 10 µM; 0.35% of 290,000 active; AID 1530; in the data active means percent response above about 24%, passing the limit was not always enough
UBC13 polyUb: blocks human UBC13 polyubiquitin chain formation. P61088. TR-FRET. inhibition, % at 20 µM. 0.47% of 330,000 active. AID 485273; in the data active means inhibition above about 45%, passing the limit was not always enough; inconclusive means no clear call, values can overlap the other calls
MEKK3 PB1 HTS: raises or lowers MEK5 binding to the human MEKK3 PB1 domain; Q99759; 1.4% of 290,000 active; binding response (% of control), % at 10 µM; bead-based flow cytometry, Alexa488-MEK5 binding to MEKK3; actives lie on both sides; 0 = blocked by unlabeled MEK5, 100 = vehicle;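 active means binding response more than 3 SD above or below the average of its plate-row segment, actives on both sides; inconclusive means wells at one plate position flagged as instrument error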;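 further: Alexa488 bead fluorescence after subtracting the streptavidin-only scavenger bead signal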
Target sequence (Q99759 whole entry, looked up, the tested form may be a part): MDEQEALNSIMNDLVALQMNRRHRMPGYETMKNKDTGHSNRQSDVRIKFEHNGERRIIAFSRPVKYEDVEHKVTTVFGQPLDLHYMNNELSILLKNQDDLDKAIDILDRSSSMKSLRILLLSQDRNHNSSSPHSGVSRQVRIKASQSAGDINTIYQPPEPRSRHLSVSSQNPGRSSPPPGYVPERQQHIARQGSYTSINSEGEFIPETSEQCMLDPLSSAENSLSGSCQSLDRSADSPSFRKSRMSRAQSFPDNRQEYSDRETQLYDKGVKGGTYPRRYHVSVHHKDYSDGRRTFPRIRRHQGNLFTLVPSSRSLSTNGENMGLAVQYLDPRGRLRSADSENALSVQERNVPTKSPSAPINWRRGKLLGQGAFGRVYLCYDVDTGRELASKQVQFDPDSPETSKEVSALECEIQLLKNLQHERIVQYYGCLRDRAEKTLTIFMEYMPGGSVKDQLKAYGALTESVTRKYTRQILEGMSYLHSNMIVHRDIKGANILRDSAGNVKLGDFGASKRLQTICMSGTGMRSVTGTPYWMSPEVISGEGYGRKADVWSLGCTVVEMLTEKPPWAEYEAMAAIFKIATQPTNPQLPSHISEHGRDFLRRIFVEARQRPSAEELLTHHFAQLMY
UCH37 inh: human UCH37 deubiquitinating enzyme inhibition; 0.33% of 330,000 active; purified proteasome/UCH37, Ub-AMC cleavage fluorescence; AID 588478; inhibition, % (no concentration beside the values); Q9Y5K5;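 active means mean inhibition over replicate wells above about 20%, limit read from the data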
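Material: human UCH37 enzyme supplied as purified proteasome complex. Measure: % inhibition of Ub-AMC cleavage fluorescence. Medium: pH 7.4 Tris-HCl (50 mM) with ovalbumin, ATP-MgCl2, DTT. Times: 30 min preincubation with enzyme, 25 min cleavage at room temperature. Detection: AMC fluorescence intensity at 355/460 nm.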
MEKK2wt confirm: raises or lowers MEK5 binding to wildtype human MEKK2, retest. shares compounds with MEKK3 PB1 HTS. bead flow cytometry, Alexa488-MEK5 binding to MEKK2 WT; actives lie on both sides. binding response (% of control), % at 10 µM. 2.4% of 5,900 active. AID 1892; in the data active means binding response below about 16% or above about 210%; inactive means in between
MEKK2mut-MEK5: signal of MEK5 binding to mutant human MEKK2, retest; percent response, % at 10 µM; shares compounds with MEKK3 PB1 HTS; bead flow cytometry, Alexa488-MEK5 binding to MEKK2 mutant; 2% of 5,900 active; AID 1893; in the data active means percent response mostly above about 71%, no sharp cut-off; inactive means mostly below about 38%;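 further: higher means compound restores mutant binding toward wildtype level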
MEKK3 confirm: MEKK3-MEK5 PB1 inhibition, single concentration confirmation | shares compounds with MEKK3 PB1 HTS | 1.8% of 5,900 active | binding response (% of control), % at 10 µM | bead flow cytometry, Alexa488-MEK5 binding to MEKK3; hits give low values | AID 1894;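 active means binding response below 72% of control, or above a set upper limit, though filed actives all read lower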
Numbers stand for hits; . = inactive; ? = inconclusive; / = no result shown; [ ] = another dose, or the depositor's remark.

SMILES	MEKK2 WT-MEK5	Apaf1 inhib	MEKK2 mut-MEK5	UBC13 polyUb	MEKK3 PB1 HTS	UCH37 inh	MEKK2wt confirm	MEKK2mut-MEK5	MEKK3 confirm
CC(=O)N1CCc2cc(S(=O)(=O)CCC(=O)N3CCc4ccccc4C3)ccc21	22[inhibitor]	.	.	.	17[inhibitor]	.	.	.	.
COc1ccc(/C=N/NC(=O)c2[nH]c3ccc(Br)cc3c2-c2ccccc2)cc1	.	.	.	.	147	/	.	.	.
CCOC(=O)N1CCC(N(CCN(C)C)C(=S)Nc2cccc(C)c2)CC1	.	.	.	.	138	.	.	.	.
CCOc1nc(Nc2ccc(F)cc2)nc(N2CCN(c3ccc(OC)cc3)CC2)n1	.	.	.	.	.	.	/	/	/
Cc1c(Cl)c([N+](=O)[O-])nn1CCCC(=O)N1CCN(c2ccccc2)CC1	.	.	.	.	.	.	/	/	/
FC(F)(F)c1ccccc1NC(=S)Nc1cccc2cnccc12	.	/	.	/	.	.	/	/	/
Cc1occc1-c1nnc(SCC(=O)N2CCOCC2)o1	3.0[inhibitor]	.	.	.	2.0[inhibitor]	.	.	.	.
COc1cc2c(C(=O)NCCCOC(C)C)cn(CC(C)C)c(=O)c2cc1OC	.	.	.	.	81.0[inhibitor]	.	.	.	.
N#C/C(=N\Nc1ccc(Cl)c(Cl)c1)C(=O)C1CC1	45[inhibitor]	.	.	.	45[inhibitor]	/	.	.	.
Cc1ccc(-c2nc3ccccc3s2)cc1NC(=O)c1ccc2c(c1)OCO2	-2.0[inhibitor]	.	.	.	1.0[inhibitor]	.	.	.	.
CCN1CCN(c2cc(C)c3cc(NC(=O)Cc4ccc(OC)c(OC)c4)ccc3n2)CC1	.	.	26	.	.	.	.	.	.
CCc1cc2ccccc2nc1SCC(=O)Nc1cc(C)on1	.	.	.	.	.	.	/	/	/
COc1cc(C)ccc1OCCCOc1c(Cl)cccc1Cl	.	.	.	.	133.0	.	.	.	.
CC(=O)Nc1cc(NC(C)=O)ncn1	.	.	.	.	48[inhibitor]	/	.	.	.
O=C(COC(=O)c1ccc(S(=O)(=O)NCc2ccco2)cc1)NC1CCCCC1	.	.	.	.	.	.	/	/	/
COc1ccc(Cc2nnc(SCC(=O)NCCc3ccccc3)o2)cc1	.	.	.	.	.	.	/	/	/
CCn1c(=O)cc(SCC(=O)N(C)Cc2ccccc2)c2ccccc21	.	.	.	.	.	.	/	/	/
Cc1c(CCC(=O)O)c(=O)oc2cc3oc4c(c3cc12)CCCC4	.	.	.	.	.	.	/	/	/
c1ccc(-c2cc(-c3nnc4n3N=C(c3ccc5ccccc5c3)CS4)[nH]n2)cc1	71.0[inhibitor]	.	.	.	.	.	.	.	.
Cn1c(CC(=O)Nc2ccccc2)c(Sc2ccccc2)c2ccccc21	.	.	.	.	139	.	.	.	.
CCOc1cc2[nH]c(=S)n(Cc3ccc(C(=O)NCCN(CC)CC)cc3)c(=O)c2cc1OCC	.	.	29	.	.	.	.	.	.
CC(=O)c1cc2c(cc1N/C(=N/S(=O)(=O)c1ccccc1)c1ccc(Cl)cc1)OCO2	.	.	.	.	129.0	/	.	.	.
O=C(O)c1cc([N+](=O)[O-])cc2ccccc12	/	/	/	/	/	.	/	/	/
Cc1ccc(C)c(S(=O)(=O)NCc2ccncc2)c1	.	.	.	.	137	.	.	.	.
COC(=O)CC1C(=O)NCCN1C(=O)CSc1nnc(Nc2ccc(OC)cc2)s1 (stereo not given)	.	.	.	.	122	.	.	.	.
SMILES	MEKK2 WT-MEK5	Apaf1 inhib	MEKK2 mut-MEK5	UBC13 polyUb	MEKK3 PB1 HTS	UCH37 inh	MEKK2wt confirm	MEKK2mut-MEK5	MEKK3 confirm
CC(C)Oc1ccc(C(=O)N2CCCc3ccccc32)cc1	.	.	.	.	123	.	.	.	.
O=C(Cc1ccccc1)NNC1CC(=O)N(c2ccccc2)C1=O (stereo not given)	.	.	.	.	.	.	/	/	/
CC1(C)CCC[C@@]2(C)CC=C(C(=O)O)[C@@H]3C[C@]312	/	.	/	.	/	.	/	/	/
COc1ccc(/C=C/C(=O)OCC(=O)Nc2cccc(C(C)=O)c2)cc1	.	.	.	.	149	.	.	.	.
COc1cc(NS(=O)(=O)c2ccc(NC(=O)c3ccc(C)o3)cc2)nc(OC)n1	.	.	.	.	.	.	/	/	/
COc1nc(Nc2ccccc2F)nc(OC)n1	.	.	25	.	.	.	.	.	.
COC(=O)C1C(c2ccc(Cl)cc2)NC(c2ccc(Cl)cc2)C(C(=O)OC)S1(=O)=O (stereo not given)	.	.	.	.	.	.	/	/	/
Cc1cn2c(N)c(C=C3C=C(Cl)C(=O)C(Cl)=C3)c(=O)nc2s1	50.0[inhibitor]	.	.	.	.	.	.	.	.
CN(C)CCN(C(=O)CCc1ccccc1)c1nc2c(F)cc(F)cc2s1	.	.	.	.	.	.	/	/	/
CCCNC(=O)N1CCCC(C(N)=O)C1 (stereo not given)	.	.	.	.	.	.	/	/	/
Nc1cc2nc[nH]c2cc1N	41[inhibitor]	.	.	.	31[inhibitor]	.	.	.	69
CCCCN(CC)CCNC(=O)c1cc2c(-c3ccccc3F)nn(C)c2s1	.	.	.	.	.	.	/	/	/
Cc1nnc(SCC(=O)NCc2ccco2)[nH]c1=O	135	.	.	.	133	.	.	.	.
O=c1c(-c2ccc(Br)cc2)coc2c(CN3CCCCC3)c(O)ccc12	.	.	.	.	.	.	/	/	/
Cc1ccc(-n2ncc3c(NNC(=O)Cc4ccccc4)ncnc32)cc1	.	.	.	.	143.0	.	.	.	.
COc1cc(/C=C2\SC(=S)N(N3CCOCC3)C2=O)cc(OC)c1OC	.	.	.	.	141	.	.	.	.
Cc1nc(-c2ccccn2)nc(SCC(=O)c2ccc(F)cc2)c1Cl	.	.	.	.	134.0	.	.	.	.
O=C(Nc1ccc(Cl)cn1)c1ccc(COc2ccccc2Br)o1	.	.	.	.	49[inhibitor]	.	.	.	.
CCc1cccc(NC(=S)N(CCCOC(C)C)C2CCN(C(C)=O)CC2)c1	.	.	.	.	.	.	/	/	/
